ChEMBL document CHEMBL1938337, “Discovery of novel, potent, and selective inhibitors of 3-phosphoinositide-dependent kinase (PDK1)” (J Med Chem, 2011)
Converted amounts (≈) assume the structure as drawn.

Experiments:
[1] = molecular target: T1, Serine/threonine-protein kinase TAO2 (Homo sapiens) (UniProt Q9UL54); experiment: Inhibition of TAOK2 at 1 uM
T1 sequence (whole entry): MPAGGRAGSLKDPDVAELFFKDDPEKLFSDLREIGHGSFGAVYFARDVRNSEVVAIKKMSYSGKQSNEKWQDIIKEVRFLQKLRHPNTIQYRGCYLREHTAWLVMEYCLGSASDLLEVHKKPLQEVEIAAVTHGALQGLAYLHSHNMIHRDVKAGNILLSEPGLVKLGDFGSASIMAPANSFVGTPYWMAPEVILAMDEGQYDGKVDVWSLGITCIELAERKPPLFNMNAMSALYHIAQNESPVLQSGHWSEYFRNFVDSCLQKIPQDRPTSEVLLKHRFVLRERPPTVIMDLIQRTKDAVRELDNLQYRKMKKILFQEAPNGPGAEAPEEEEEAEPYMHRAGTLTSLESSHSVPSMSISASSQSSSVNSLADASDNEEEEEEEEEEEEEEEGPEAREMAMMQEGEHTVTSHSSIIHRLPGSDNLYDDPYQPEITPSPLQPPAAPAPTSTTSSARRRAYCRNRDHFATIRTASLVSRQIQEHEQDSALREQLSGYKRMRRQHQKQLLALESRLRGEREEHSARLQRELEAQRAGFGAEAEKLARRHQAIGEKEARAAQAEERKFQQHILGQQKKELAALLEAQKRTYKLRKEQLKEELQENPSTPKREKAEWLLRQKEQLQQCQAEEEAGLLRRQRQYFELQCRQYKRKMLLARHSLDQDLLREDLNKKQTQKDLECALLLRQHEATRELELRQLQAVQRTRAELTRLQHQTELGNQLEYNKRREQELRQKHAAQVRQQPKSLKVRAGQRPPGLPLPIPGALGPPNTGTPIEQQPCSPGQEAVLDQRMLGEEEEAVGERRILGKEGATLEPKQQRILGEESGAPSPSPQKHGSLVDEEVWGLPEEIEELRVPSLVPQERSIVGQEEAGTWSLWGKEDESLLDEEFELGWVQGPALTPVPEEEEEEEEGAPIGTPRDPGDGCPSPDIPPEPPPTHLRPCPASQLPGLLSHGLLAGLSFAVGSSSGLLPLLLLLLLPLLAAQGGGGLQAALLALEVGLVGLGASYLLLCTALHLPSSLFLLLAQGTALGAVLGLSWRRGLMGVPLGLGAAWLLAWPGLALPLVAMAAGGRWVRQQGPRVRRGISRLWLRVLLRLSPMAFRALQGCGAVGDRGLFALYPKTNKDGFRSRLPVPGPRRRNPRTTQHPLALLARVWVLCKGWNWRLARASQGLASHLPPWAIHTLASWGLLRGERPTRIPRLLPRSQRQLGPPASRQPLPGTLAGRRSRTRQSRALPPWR

[2] = molecular target: T2, Aurora kinase A (Homo sapiens) (UniProt O14965); experiment: Inhibition of STK6 at 1 uM
T2 sequence (whole entry): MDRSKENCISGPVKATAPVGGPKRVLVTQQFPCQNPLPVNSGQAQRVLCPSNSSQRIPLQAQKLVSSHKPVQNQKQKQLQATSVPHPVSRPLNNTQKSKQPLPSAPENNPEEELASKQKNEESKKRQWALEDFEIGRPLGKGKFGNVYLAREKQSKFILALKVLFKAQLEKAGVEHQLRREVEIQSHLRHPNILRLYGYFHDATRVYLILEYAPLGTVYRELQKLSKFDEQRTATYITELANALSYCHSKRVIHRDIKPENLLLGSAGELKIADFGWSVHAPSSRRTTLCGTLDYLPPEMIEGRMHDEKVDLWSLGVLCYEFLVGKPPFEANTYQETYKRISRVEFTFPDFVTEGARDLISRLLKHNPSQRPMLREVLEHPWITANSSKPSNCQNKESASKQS

[3] = molecular target: Rho-associated protein kinase 1 (Homo sapiens) (UniProt Q13464); experiment: Inhibition of ROCK1 at 1 uM
[4] = molecular target: Phosphatidylinositol 4,5-bisphosphate 3-kinase catalytic subunit alpha isoform (Mus musculus, UniProt P42337); experiment: Inhibition of mouse PI3Kalpha after 30 mins by fluorescence polarization assay
How it was run: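 Mouse PI3Kα 0.5 nM with 30 μM PIP₂, 5 mM MgCl₂, 200 μM ATP, 30 min at room temperature (~22 °C); stopped with 10 mM EDTA. Then 3 min with detector mix of 480 nM GST-Grp1 PH domain and 12 nM TAMRA-PIP₃. Fluorescence polarization read in 50 mM Hepes pH 7.4, 150 mM NaCl, 5 mM DTT, 0.05% CHAPS. Duplicate points, nonlinear regression fit.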

[5] = molecular target: Ephrin type-A receptor 2 (Homo sapiens) (UniProt P29317); experiment: Inhibition of EPHA2 at 1 uM
[6] = Inhibition of p38 at 1 uM
[7] = molecular target: Insulin receptor (Homo sapiens) (UniProt P06213); experiment: Inhibition of INSR at 1 uM
[8] = Solubility of the compound at pH 6.5; format: physicochemical; settings: buffer
[9] = molecular target: T3, Serine/threonine-protein kinase Chk1 (Homo sapiens) (UniProt O14757); experiment: Inhibition of CHEK1 at 1 uM
T3 sequence (whole entry): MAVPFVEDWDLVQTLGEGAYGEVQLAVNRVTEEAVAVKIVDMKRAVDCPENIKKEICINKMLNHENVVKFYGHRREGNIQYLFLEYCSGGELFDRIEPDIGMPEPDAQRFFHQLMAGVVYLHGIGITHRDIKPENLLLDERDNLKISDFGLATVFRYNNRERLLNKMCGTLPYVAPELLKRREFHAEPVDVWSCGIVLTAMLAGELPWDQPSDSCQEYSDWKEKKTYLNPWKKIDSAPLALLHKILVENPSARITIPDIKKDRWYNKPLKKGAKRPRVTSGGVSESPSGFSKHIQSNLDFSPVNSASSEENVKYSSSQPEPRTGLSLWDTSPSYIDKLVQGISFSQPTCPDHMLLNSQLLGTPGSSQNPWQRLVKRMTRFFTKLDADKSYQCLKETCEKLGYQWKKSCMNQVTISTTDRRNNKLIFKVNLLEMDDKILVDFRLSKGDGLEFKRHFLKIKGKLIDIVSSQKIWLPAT

[10] = molecular target: Mitogen-activated protein kinase kinase kinase kinase 4 (Homo sapiens) (UniProt O95819); experiment: Inhibition of MAP4K4 at 1 uM
[11] = molecular target: Myosin light chain kinase 2, skeletal/cardiac muscle (Homo sapiens) (UniProt Q9H1R3); experiment: Inhibition of MYLK2 at 1 uM
[12] = molecular target: MAP kinase-activated protein kinase 2 (Homo sapiens) (UniProt P49137); experiment: Inhibition of MAPKAPK2 at 1 uM
[13] = molecular target: High affinity nerve growth factor receptor (Homo sapiens, UniProt P04629); experiment: Inhibition of NTRK1 at 1 uM
[14] = Inhibition of recombinant GST-tagged P70S6K using 5FAM-KRSRTRTDSYSAGQ-COOH as substrate by fluorescence based assay
How it was run: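 GST-tagged P70S6K (a.a. 1-421) at 5 nM, 50 μM ATP, 5 μM 5FAM-peptide. Product separated from substrate by charge (electrophoretic mobility shift, −2500/−500 V). Duplicates, nonlinear regression fit.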

Sequence of Mitogen-activated protein kinase kinase kinase kinase 4 (Homo sapiens) (O95819 2-1239 limits assumed): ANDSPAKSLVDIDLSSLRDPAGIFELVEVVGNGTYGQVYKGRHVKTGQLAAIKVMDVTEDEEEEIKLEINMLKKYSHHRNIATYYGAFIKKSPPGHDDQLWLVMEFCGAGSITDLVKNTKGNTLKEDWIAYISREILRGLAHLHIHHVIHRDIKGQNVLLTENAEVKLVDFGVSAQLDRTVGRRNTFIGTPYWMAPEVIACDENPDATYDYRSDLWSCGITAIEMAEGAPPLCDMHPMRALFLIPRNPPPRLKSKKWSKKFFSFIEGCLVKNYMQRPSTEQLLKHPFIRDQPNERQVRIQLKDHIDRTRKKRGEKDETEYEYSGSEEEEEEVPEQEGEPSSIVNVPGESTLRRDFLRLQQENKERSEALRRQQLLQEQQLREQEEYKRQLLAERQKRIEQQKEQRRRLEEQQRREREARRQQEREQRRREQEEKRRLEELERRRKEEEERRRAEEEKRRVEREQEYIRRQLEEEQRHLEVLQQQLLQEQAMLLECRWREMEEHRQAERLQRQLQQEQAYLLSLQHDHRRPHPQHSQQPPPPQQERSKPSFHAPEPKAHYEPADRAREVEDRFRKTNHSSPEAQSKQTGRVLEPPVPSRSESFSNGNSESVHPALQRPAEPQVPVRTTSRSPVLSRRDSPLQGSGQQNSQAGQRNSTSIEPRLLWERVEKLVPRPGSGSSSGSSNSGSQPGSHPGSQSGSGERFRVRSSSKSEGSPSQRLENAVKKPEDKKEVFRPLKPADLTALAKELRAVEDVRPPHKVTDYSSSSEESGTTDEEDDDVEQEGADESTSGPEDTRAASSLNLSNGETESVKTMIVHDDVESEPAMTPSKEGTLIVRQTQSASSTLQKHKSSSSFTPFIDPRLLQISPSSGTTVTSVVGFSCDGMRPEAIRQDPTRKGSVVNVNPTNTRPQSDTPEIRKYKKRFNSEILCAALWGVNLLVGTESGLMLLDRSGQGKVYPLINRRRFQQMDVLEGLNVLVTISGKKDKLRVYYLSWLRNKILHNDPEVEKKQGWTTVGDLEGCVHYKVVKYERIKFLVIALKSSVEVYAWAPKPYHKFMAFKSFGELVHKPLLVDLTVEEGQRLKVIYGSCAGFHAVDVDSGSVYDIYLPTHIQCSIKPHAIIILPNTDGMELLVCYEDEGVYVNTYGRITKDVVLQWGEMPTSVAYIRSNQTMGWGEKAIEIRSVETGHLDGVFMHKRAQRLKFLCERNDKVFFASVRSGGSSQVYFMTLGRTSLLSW
Sequence of Myosin light chain kinase 2, skeletal/cardiac muscle (Homo sapiens) (Q9H1R3 whole entry): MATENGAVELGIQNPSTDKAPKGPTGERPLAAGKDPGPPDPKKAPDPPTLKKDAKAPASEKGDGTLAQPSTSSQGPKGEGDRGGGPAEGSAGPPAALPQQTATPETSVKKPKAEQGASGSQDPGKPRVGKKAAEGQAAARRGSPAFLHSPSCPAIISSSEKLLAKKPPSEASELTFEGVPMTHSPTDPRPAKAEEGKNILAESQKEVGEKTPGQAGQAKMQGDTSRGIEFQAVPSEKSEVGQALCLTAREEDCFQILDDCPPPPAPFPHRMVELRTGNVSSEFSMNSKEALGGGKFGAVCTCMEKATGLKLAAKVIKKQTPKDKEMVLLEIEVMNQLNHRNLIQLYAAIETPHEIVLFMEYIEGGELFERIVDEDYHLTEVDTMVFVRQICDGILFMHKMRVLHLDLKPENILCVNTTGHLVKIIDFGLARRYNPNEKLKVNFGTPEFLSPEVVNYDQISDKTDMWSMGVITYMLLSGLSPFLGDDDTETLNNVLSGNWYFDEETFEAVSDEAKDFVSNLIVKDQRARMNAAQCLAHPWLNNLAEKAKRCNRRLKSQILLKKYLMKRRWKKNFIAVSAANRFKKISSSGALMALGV
Sequence of Insulin receptor (Homo sapiens) (P06213 28-758 limits assumed): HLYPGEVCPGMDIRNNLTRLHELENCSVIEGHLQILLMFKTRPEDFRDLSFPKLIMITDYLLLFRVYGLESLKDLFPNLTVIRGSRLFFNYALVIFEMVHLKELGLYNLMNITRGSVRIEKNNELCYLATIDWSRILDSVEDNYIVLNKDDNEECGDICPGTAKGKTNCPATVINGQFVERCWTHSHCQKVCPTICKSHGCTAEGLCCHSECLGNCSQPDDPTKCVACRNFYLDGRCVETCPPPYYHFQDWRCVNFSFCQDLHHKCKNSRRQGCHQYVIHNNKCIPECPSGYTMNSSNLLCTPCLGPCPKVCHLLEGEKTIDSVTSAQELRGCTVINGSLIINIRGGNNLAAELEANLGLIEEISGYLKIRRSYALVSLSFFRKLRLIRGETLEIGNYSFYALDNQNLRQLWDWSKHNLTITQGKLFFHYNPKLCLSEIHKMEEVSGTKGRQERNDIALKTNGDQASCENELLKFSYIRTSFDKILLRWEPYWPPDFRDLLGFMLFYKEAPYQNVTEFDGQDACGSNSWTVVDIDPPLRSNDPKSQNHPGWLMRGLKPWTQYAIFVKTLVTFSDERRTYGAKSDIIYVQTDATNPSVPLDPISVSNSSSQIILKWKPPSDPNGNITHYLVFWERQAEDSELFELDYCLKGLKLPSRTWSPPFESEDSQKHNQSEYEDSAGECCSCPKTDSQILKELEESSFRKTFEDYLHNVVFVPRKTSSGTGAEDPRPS
Sequence of Insulin receptor (Homo sapiens) (P06213 763-1382 limits assumed): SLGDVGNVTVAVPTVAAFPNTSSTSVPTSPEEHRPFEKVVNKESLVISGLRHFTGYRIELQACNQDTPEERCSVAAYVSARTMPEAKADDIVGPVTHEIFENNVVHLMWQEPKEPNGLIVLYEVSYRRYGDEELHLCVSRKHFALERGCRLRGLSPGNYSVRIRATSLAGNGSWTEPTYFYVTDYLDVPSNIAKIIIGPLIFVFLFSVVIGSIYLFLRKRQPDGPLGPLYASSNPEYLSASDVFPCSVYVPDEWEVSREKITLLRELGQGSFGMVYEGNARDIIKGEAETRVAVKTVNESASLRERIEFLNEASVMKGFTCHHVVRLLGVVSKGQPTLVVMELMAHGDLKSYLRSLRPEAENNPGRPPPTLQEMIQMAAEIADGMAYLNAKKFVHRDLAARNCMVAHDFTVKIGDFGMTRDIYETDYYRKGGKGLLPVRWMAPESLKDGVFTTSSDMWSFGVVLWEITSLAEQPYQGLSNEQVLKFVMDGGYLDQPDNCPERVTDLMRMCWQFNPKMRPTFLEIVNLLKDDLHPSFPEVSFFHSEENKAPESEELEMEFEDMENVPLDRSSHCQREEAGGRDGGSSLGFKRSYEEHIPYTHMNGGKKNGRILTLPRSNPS
Sequence of Phosphatidylinositol 4,5-bisphosphate 3-kinase catalytic subunit alpha isoform (P42337 whole entry, the tested form may be a part, canonical isoform): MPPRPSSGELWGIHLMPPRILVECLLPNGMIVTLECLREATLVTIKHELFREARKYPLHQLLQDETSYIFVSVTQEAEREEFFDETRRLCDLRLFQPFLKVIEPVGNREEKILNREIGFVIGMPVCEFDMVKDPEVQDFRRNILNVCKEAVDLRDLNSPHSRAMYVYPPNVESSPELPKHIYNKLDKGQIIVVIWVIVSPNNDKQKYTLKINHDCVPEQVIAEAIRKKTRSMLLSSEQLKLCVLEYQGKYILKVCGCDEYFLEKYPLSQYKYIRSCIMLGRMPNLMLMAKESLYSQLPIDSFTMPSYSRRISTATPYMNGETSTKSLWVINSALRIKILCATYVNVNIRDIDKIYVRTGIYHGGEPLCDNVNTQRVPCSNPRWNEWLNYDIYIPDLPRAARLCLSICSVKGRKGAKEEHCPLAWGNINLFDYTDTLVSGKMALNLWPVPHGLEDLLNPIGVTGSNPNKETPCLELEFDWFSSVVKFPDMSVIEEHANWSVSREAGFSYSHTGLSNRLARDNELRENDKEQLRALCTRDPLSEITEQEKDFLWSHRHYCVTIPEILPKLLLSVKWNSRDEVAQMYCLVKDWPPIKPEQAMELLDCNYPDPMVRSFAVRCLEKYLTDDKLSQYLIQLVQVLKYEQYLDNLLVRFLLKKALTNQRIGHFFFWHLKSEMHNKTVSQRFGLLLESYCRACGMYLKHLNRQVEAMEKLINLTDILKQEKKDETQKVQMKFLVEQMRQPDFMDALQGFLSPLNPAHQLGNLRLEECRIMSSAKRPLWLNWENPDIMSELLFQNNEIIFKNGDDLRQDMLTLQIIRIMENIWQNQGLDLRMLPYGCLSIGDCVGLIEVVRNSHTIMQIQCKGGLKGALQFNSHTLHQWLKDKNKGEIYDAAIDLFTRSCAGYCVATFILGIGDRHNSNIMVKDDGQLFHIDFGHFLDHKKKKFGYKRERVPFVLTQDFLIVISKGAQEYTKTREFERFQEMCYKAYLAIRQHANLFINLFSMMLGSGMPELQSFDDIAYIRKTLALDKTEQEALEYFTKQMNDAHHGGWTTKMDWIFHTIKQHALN
Sequence of High affinity nerve growth factor receptor (P04629 33-796 limits assumed): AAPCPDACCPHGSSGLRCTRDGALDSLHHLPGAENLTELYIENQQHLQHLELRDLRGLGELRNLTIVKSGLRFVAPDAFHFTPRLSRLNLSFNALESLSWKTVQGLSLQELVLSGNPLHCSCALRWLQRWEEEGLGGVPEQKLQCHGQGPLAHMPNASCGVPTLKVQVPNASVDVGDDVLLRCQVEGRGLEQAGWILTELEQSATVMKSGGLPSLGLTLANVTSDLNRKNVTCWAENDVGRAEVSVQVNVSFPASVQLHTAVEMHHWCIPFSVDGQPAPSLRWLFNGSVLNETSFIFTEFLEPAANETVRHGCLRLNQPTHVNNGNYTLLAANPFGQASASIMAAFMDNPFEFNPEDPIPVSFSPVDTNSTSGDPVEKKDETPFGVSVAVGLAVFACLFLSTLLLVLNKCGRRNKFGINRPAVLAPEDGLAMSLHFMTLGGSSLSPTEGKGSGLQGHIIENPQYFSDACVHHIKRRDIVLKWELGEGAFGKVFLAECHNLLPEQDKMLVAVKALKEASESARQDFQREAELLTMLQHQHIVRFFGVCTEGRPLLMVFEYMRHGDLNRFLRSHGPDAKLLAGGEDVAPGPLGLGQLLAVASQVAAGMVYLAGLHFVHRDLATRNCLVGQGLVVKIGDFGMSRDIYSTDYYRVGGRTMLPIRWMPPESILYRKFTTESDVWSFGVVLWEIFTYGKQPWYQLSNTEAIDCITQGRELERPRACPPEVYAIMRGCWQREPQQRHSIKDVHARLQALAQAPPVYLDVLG

Row | inhibition [1] | inhibition [2] | inhibition [3] | Ki [4] | inhibition [5] | inhibition [6] | inhibition [7] | solubility [8] | inhibition [9] | inhibition [10] | inhibition [11] | inhibition [12] | inhibition [13] | Ki [14] | Structure (SMILES)
1 | -5% | 54% | -5% | 1.9 µM | 3% | 0% | 4% | 510 µM (≈ 247 µg/mL) | 7% | 23% | -2% | 6% | 59% | 3.6 µM | CC(=O)N1CC[C@@H](Nc2cncc(C(=O)c3cn(C(C)C)c4ncnc(N)c34)n2)[C@H]1c1ccccc1
2 | 4% | 80% | 5% | 1.3 µM | 1% | -1% | 3% | 390 µM (≈ 196 µg/mL) | 24% | 50% | -8% | 2% | 63% | 10 µM | CC(=O)N1CC[C@@H](Nc2cncc(C(=O)c3cn(C(C)C)c4ncnc(N)c34)n2)[C@H]1c1ccc(F)cc1
3 | -1% | 81% | 4% | 0.13 µM | 7% | 6% | 4% | 290 µM (≈ 142 µg/mL) | 38% | 57% | 3% | 6% | 74% | 0.89 µM | CC(C)n1cc(C(=O)c2cncc(N[C@@H]3CCN(C=O)[C@@H]3c3ccc(F)cc3)n2)c2c(N)ncnc21
